Most compounds without a hit are left out; they make up all but 2.9% or so of the library.
CHO parental Ca = counter-screen for OX1R antagonists: effect in parental CHO cells. actives 0.63% (n = 330,000). AID 463079. parental CHO-K1, ATP-induced calcium, Fluo-8 fluorescence. inhibition, % at 5.6 µM;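 active means inhibition above that plate's mean sample inhibition plus 3 SD, cut at about 26% in these data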
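Test system: parental CHO cells; detection: calcium-sensitive Fluo-8 fluorescence; evaluation: percent inhibition of calcium signal; also added: ATP as calcium-mobilizing challenge; repeats: one well per compound; control set: ATP-challenged DMSO wells low, unchallenged DMSO wells high; compound: single nominal dose of 5.6 µM per compound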
OX1R antag-1 = blocks the human orexin 1 receptor; O43613; OX1R-expressing cells, FRET antagonist read-out; inhibition, % at 6.6 µM; actives 1.8% (n = 330,000); AID 485270; in the data active means inhibition mostly above about 38%, no sharp cut-off; inactive means mostly below about 40%
Target sequence (O43613 whole entry, looked up): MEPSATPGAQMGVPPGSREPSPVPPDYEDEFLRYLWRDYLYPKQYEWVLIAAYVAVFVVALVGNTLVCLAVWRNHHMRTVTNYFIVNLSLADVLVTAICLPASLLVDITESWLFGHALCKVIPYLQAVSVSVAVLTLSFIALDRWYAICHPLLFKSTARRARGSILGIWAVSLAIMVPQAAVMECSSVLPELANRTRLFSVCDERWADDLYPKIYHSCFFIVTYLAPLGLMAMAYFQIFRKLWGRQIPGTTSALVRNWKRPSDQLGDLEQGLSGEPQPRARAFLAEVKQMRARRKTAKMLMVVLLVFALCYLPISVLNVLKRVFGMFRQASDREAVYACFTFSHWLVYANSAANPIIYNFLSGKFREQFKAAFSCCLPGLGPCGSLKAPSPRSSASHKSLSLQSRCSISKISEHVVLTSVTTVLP
CHO-K1 Ca antag = counter-screen for M1 antagonists: effect in parental CHO-K1 cells | AID 602250 | actives 0.6% (n = 360,000) | ATP-induced calcium, Fluo-8 fluorescence | inhibition, % at 3 µM;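 active means inhibition above a per-plate cutoff, the plate's mean sample inhibition plus 3 SD, cut at about 24% in these data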
CHO-K1 Ca ag = nonselective activator or artifact in parental CHO-K1 cells; Fluo-8 calcium fluorescence; scaled to maximal ATP response, vehicle zero; activation, % at 3 µM; actives 0.48% (n = 360,000); AID 602248; in the data active means activation above about 15%;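 further: untransfected CHO-K1 host cells lacking M1 receptor as counterscreen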
OX1R antag-2 = human HCRTR1 antagonism; CHO/OX1R cells, Fluo-8 calcium fluorescence, orexin A; inhibition, % at 5 µM; O43613; AID 434989; actives 0.43% (n = 330,000);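 active means inhibition above its plate's threshold, mean inhibition of all tested compounds on the plate plus 3 SD, cut at about 37% in these data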
M1 PAM parental = M1 PAM counterscreen hit in parental CHO-K1 cells; ATP EC20, Fluo-8 calcium fluorescence; 0% at ATP EC20, 100% at ATP max; activation, % at 3 µM; actives 0.02% (n = 360,000);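 active means activation above the run cutoff, the mean activation of all test compounds plus 3 SD, cut at about 40% in these data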;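 further: peak over basal fluorescence ratio in a 140 s read after ATP addition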
Numbers stand for hits; n = inactive; x = no result given.

SMILES	CHO parental Ca	OX1R antag-1	CHO-K1 Ca antag	CHO-K1 Ca ag	OX1R antag-2	M1 PAM parental
Cc1ccc(NC(=O)C2(C)CCN2Cc2csc3ccccc23)cc1 (centres undefined)	x	x	n	n	x	n
CC1CCCC(NC(=S)Nc2ccc(SC(F)F)cc2)C1C (centres undefined)	48	n	n	n	60	n
Cc1onc(-c2ccccc2)c1C(=O)NC(=S)NNC(=O)c1ccco1	n	n	n	18	n	n
Cc1ccc(CNC(=O)c2cc3c(=O)n4ccccc4nc3n(Cc3ccco3)c2=N)cc1	n	n	n	n	n	n
CCCc1cc(C(=O)Nc2cccc(C(C)=O)c2)no1	n	n	n	n	n	n
Cc1ccc(C)n1-c1cc([N+](=O)[O-])ccc1-n1ccnc1	n	n	n	n	n	n
CCc1ccc(-c2nc(CSCC(=O)N3CCN(c4ccccn4)CC3)c(C)o2)cc1	n	n	29	n	n	n
Cc1ccc(CN(C)C2CCN(C)CC2)cc1	n	n	n	n	n	n
CN(c1ccc(C(=O)N2CCCCC2)cc1)S(=O)(=O)c1ccccc1	37.6	n	n	n	42.1	n
COc1ccc(S(=O)(=O)N2CCCCC2C(=O)O)cc1 (centres undefined)	n	n	n	n	n	n
Cc1ccc2nc(C)cc(C(=O)N/N=C/c3ccncc3)c2c1	n	n	n	n	n	n
Cc1nn(C)cc1C(=O)NNC(=S)Nc1ccccc1	n	n	n	n	n	n
O=C(Nc1ccc(S(=O)(=O)N2CCCCC2)cc1)c1ccc(Cl)nc1	n	n	n	n	n	n
C[C@H](CO)N1C[C@H](C)[C@@H](CN(C)S(=O)(=O)c2cccs2)Oc2ccc(NC(=O)Cn3cnnn3)cc2C1=O	n	n	n	n	n	n
Oc1ccc(Cl)cc1Cc1cc(Cl)ccc1O	n	46	n	n	n	n
CCC(CC)C(=O)Nc1ccc(Sc2ccc([N+](=O)[O-])cc2)cc1	n	41.1	n	n	59.6	n
COc1ccc(CCNC(=O)CCC(=O)N2CCOc3ccc(C)cc32)cc1OC	n	n	n	n	n	n
COc1ccc(-c2cc(C(=O)Nc3c(Cl)cc(Cl)cc3Cl)c3ccccc3n2)cc1OC	n	n	n	n	n	n
CC1CCCCC1NC(=O)Cn1cccc1C(=O)c1ccccc1 (centres undefined)	n	n	n	n	n	n
FC(F)Sc1ccc(NC(=S)NC2CCCC2)cc1	60	n	n	n	n	n
COc1ccc(N=C2SCC(c3ccc([N+](=O)[O-])cc3)=NN2CCO)cc1	n	n	n	15	n	n
CC(C)(C)OC(=O)NCCCCCNC(=O)c1[nH]cnc1C(=O)N[C@@H](Cc1ccccc1)C(=O)OCc1ccccc1	47	n	n	n	73	n
COc1ccc(CN2C[C@@H](CO)O[C@@H](n3cnc4c(NCCN(C)C)ncnc43)C2)cc1	x	x	n	n	x	n
N#Cc1ccc(NC(=O)Nc2ccc(Oc3ccc(NC(=O)Nc4ccc(C#N)cc4)cc3)cc2)cc1	38	n	n	n	n	n
CC(C)(C)c1ccc(CC(=O)N2CCC2(C)C(=O)N2CCCCC2)cc1 (centres undefined)	x	x	n	n	x	n
SMILES	CHO parental Ca	OX1R antag-1	CHO-K1 Ca antag	CHO-K1 Ca ag	OX1R antag-2	M1 PAM parental
COc1ccc2[nH]c(C(=O)N/N=C/c3ccccc3OC)cc2c1	n	56	n	n	n	n
CCCCNC(=S)Nc1ccc(C(F)(F)F)cc1	71.5	n	n	n	n	n
O=C(NCCCn1ccnc1)c1ccc(Cl)cc1[N+](=O)[O-]	n	n	n	n	n	n
CCCCN1/C(=C/c2cccc[n+]2C)Sc2cc(NC(C)=O)ccc21	n	n	n	n	n	n
NS(=O)(=O)c1ccc(CNC(=O)CSc2nc3ccc(Cl)cc3[nH]2)cc1	n	n	n	n	n	n
O=C(COC(=O)c1cc[n+]([O-])cc1)Nc1cccc(Br)c1	x	x	n	n	x	n
S=C(Nc1ccc(Oc2ccccc2)cc1)NC1CCCCCC1	n	n	n	n	n	n
O=[N+]([O-])c1ccc2n[nH]nc2c1	n	n	n	n	n	n
O=S(=O)(c1ccccc1C(F)(F)F)N1CCN(c2ncnc3sccc23)CC1	n	n	n	17	n	n
COc1ccccc1CCc1nnc(CCC(=O)N(C)Cc2cccc3cnccc23)o1	n	n	25	n	n	n
NC(=O)c1ccccc1NC(=O)CN1CCCCCC1	n	n	n	n	n	n
CSc1ccc(Cl)c(C(=O)NNC(=O)c2cccs2)c1	n	n	n	n	n	n
Cc1ccc(C(=O)Nc2cccc3cccnc23)cc1C	n	68	n	n	n	n
CC(C)C[C@H](NC(=O)c1nc[nH]c1C(=O)NC1CCN(C(=O)OC(C)(C)C)CC1)C(=O)OCc1ccccc1	34	n	n	n	n	n
Nc1ccccc1O	n	32	n	n	n	n
COc1ccc(/C=C2\SC(=S)N(c3cccnc3)C2=O)cc1	n	n	n	n	n	n
O=C(NCc1ccco1)C1CCN(C(=O)c2cc3sccc3n2Cc2ccc(Cl)cc2)CC1	37	n	n	n	69	n
CCO/C(C)=N/Oc1cc(OC)cc(OC)c1	x	x	n	n	x	n
O=c1oc2ccccc2c(Nc2ccccc2O)c1[N+](=O)[O-]	n	n	n	n	n	n
COc1cccc(N2C(=O)C(c3ccccc3)=C(c3nc4ccccc4s3)C2NC(C)=O)c1 (centres undefined)	n	53	n	n	n	n
CCCCCCCCN1C(=O)[C@H](CC(=O)NCCc2ccccc2OC)C[C@@]2(C(=O)OCC)CCCC=C12	x	x	n	n	x	n
O=C(Cc1csc(NC(=O)Nc2ccc(Cl)cc2)n1)NC1CCCC1	35	n	n	n	n	n
Cc1ccc(CC(=O)Nc2cccc([N+](=O)[O-])c2)cc1	n	n	n	18	n	n
CCN1C(=O)[C@H]2[C@@H](c3ccc(C)cc3)N[C@]3(CCCN(Cc4ccc(F)cc4)C3=O)[C@H]2C1=O	x	x	25	n	x	n
O=C(CNC(=O)c1ccc(S(=O)(=O)N2CCCC2)cc1)N/N=C/c1ccc(Cl)cc1	n	n	n	n	n	n
COC(=O)C1=C(C)N(Cc2ccccc2)C(=NCc2ccccc2)N[C@H]1c1ccccc1	n	n	n	16	n	n
COc1ccc(OC)c(-c2cc(C3CCN(c4cc(Cl)nc(N)n4)CC3)[nH]n2)c1	n	n	25	n	n	n
COc1ccc(CNS(=O)(=O)c2ccc3c(c2)N(C(C)=O)CC(C)S3)cc1 (centres undefined)	n	n	n	16.6	n	n
Cc1cccc(C(=O)Nc2ccc(S(=O)(=O)N3CCOCC3)cc2C)c1	n	n	n	n	n	n

Bioassay records as filed in PubChem BioAssay.
